Screening results: PubChem BioAssay, The Scripps Research Institute Molecular Screening Center
An excerpt weighted towards active compounds, which were near 3.1% of everything screened.
OX1R antag-1 = antagonists of human orexin 1 receptor (OX1R); Orexin/Hypocretin receptor type 1 (Homo sapiens), O43613; OX1R-expressing cells, FRET antagonist read-out; inhibition, % at 6.6 µM; hit rate 1.8% among 330,000; AID 485270, 2010; in the data active means inhibition mostly above about 38%, no sharp cut-off; inactive means mostly below about 40%;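 further: 0% = agonist challenge alone and 100% = reference antagonist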
Target sequence (O43613 whole entry, looked up): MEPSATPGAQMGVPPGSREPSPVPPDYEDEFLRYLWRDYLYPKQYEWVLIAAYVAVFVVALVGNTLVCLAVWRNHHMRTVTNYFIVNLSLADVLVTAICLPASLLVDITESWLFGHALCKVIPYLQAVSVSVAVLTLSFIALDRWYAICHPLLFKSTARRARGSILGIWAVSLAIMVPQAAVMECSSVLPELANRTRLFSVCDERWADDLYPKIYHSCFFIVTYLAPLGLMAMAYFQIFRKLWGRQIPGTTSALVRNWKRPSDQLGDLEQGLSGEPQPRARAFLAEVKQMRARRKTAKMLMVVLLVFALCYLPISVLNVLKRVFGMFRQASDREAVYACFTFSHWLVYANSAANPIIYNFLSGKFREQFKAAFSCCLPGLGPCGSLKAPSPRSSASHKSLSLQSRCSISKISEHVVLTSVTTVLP
CHO parental Ca = ATP-evoked calcium signal inhibitors, parental CHO, primary screen, counter-screen for OX1R antagonist project, cell-based, fluorescence, Fluo-8 calcium dye; parental CHO-K1, ATP-induced calcium, Fluo-8 fluorescence; inhibition, % at 5.6 µM; hit rate 0.63% among 330,000;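 active means inhibition above that plate's mean sample inhibition plus 3 SD, cut at about 26% in these data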;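 further: 0% = ATP-challenged DMSO wells and 100% = DMSO wells without ATP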
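Assay system – parental CHO cells · Reagent – ATP stimulus · Detection – intracellular calcium via Fluo-8 no-wash fluorescent dye · Evaluation – percent inhibition of ATP-evoked calcium rise, normalized to controls · Controls – ATP wells versus no-ATP DMSO wells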
GalR3 antagonist = GalR3 antagonists in HEK293 cells, primary screen, cell-based, fluorescence readout; Galanin receptor type 3 (Homo sapiens), O60755; HEK293 GalR3-CNG cAMP membrane potential fluorescence; galR3 body fused to GalR1 C-terminus; inhibition, % at 3 µM; hit rate 0.44% among 360,000; AID 651719, 2012;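 active means inhibition above the screen-wide average plus 3 SD, cut at about 13% in these data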;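 further: forskolin and galanin both at EC90 stimulate the cells; cAMP rise reported by CNG channel membrane potential dye signal; 0% = forskolin plus galanin with DMSO and 100% = forskolin alone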
Target sequence (O60755 1-299 limits assumed): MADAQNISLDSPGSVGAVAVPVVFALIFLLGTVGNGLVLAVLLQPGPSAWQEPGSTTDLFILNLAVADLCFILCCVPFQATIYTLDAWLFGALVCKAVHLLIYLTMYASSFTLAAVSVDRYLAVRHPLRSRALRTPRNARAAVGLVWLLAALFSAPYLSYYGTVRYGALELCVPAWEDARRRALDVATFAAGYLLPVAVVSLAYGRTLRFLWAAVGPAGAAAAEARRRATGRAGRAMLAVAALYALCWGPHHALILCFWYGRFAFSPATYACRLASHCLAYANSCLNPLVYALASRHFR
GPR7 antagonist = GPR7 receptor antagonists, primary screen, cell-based, fluorescence, single concentration. GPR7-expressing cells, fluorescence antagonist assay. AID 1861, 2009. inhibition, % at 4.4 µM. hit rate 1.1% among 290,000. Neuropeptides B/W receptor type 1 (Homo sapiens), P48145; in the data active means inhibition above about 16%, passing the limit was not always enough;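 further: cells stimulated with the agonist NPW; 0% = agonist with vehicle and 100% = vehicle without agonist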
OX1R antag-2 = OX1R (HCRTR1) antagonists, primary screen, fluorescence, CHO/OX1R cells, Fluo-8 calcium, orexin A | Orexin/Hypocretin receptor type 1 (Homo sapiens), O43613 | Fluo-8 calcium fluorescence | inhibition, % at 5 µM | hit rate 0.43% among 330,000;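 active means inhibition above its plate's threshold, mean inhibition of all tested compounds on the plate plus 3 SD, cut at about 37% in these data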;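 further: 0% = orexin A challenge wells and 100% = SB-334867-A antagonist wells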
OX1R Fluo8 conf = OX1R (HCRTR1) antagonists, confirmation, fluorescence, CHO/OX1R cells, Fluo-8 calcium, orexin A; shares compounds with OX1R antag-2; orexin A calcium Fluo-8 fluorescence; inhibition, % at 5 µM; hit rate 38% among 1,100; in the data active means inhibition above about 29%;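 further: 0% = agonist challenge alone and 100% = reference antagonist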
CHO Ca counter = ATP-evoked calcium inhibition in parental CHO, counter-screen for OX1R antagonist project, cell-based, fluorescence, CHO-K1, triplicate. shares compounds with OX1R antag-2. ATP-induced calcium, Fluo-8 fluorescence. inhibition, % at 5.6 µM. hit rate 9.3% among 1,100. AID 492965, 2010;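 active means inhibition above a per-plate limit, the mean inhibition of that plate's test compounds plus 3 SD, cut at about 25% in these data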;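 further: 0% = ATP challenge with DMSO and 100% = DMSO without ATP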
Numbers without * were called inactive; nt = no result given.

SMILES | OX1R antag-1 | CHO parental Ca | GalR3 antagonist | GPR7 antagonist | OX1R antag-2 | OX1R Fluo8 conf | CHO Ca counter
O=C(Nc1ccc(C(=O)O)cc1)Nc1ccc([N+](=O)[O-])cc1 | 9.1 | -8.7 | -10.2 | -13.4 | -10.4 | nt | nt
CCN(CC(=O)Nc1ccc(NC(C)=O)cc1)CC(=O)Nc1cc(C)on1 | 0.8 | -8.6 | -1.6 | nt | -27.3 | nt | nt
CCOc1ccc2c(c1)c1nc3ccccc3nc1n2C | nt | nt | -8.4 | -14.9 | nt | nt | nt
C=CCn1c(SCC(=O)Nc2sccc2C(N)=O)nc2ccc(Cl)cc2c1=O | 45.7 | 9.3 | -7.1 | 1.9 | 53.1* | 16.0 | 7.7
Cc1nn2c(=O)c3c4c(sc3nc2n1-c1ccccc1)COC(C)(C)C4 | 1.7 | -20.8 | 0.3 | -24.9 | -36.7 | nt | nt
Cc1ccc2c(c1)nnn2C1CCN(S(=O)(=O)c2cccc(S(=O)(=O)N(C)C)c2)CC1 | 35.1 | 21.6 | -6.7 | -2.1 | 34.8 | 38.4* | 25.4*
O=[N+]([O-])c1cccc(CNC2CCCCCC2)c1 | 25.2 | -9.4 | 0.3 | 6.1 | -20.5 | nt | nt
Cc1ccccc1OCC(=O)NC(=S)Nc1ccccc1N1CCN(S(C)(=O)=O)CC1 | 23.6 | -22.8 | 10.3 | -13.2 | -26.6 | nt | nt
COC(=O)c1ccc2c(c1)C(C)(C)C(/C=C/c1ccc(O)cc1)=[N+]2C | 24.9 | 13.7 | -1.0 | 10.1 | 31.0 | 65.9* | 52.5*
O=C(NCc1cccnc1)c1cc(-c2ccccc2)on1 | 13.3 | -8.8 | -5.8 | -3.9 | -14.2 | nt | nt
Cc1ccc(C(=O)C[n+]2cccc3cc(C)ccc32)cc1 | 85.4 | -16.0 | -4.6 | -17.8 | -26.2 | nt | nt
COc1ccc2c(COC(=O)CNS(=O)(=O)c3ccccc3)cc(=O)oc2c1 | 7.7 | -12.1 | -6.3 | nt | -17.3 | nt | nt
CCOC(=O)/C=C1/N(C)c2ccccc2C1(C)C | 10.5 | -1.5 | -6.7 | -19.7 | -12.7 | nt | nt
COC(=O)CSc1nnc(-c2ccc(S(=O)(=O)NCc3ccccc3Cl)cc2)o1 | 13.7 | 12.0 | -3.4 | 13.6 | 26.1 | 32.9* | 9.6
CC1=CSC2=NS(=O)(=O)CCN12 | 17.9 | -11.6 | -2.9 | -6.4 | -8.2 | nt | nt
Cc1ccnc(NS(=O)(=O)c2cc([N+](=O)[O-])ccc2C)c1 | 48.1 | -0.2 | 1.4 | -2.7 | 30.0 | 7.2 | 17.1
CN(C)c1ccc(C2CNC(c3ccc(Cl)c([N+](=O)[O-])c3)c3[nH]c4ccccc4c32)cc1 (stereo unspecified) | 31.1 | -13.4 | 2.6 | -4.7 | -16.3 | nt | nt
FC(F)(F)c1cnc(N2CCN(C(=S)NCc3ccccc3)CC2)c(Cl)c1 | 14.5 | -15.3 | -3.2 | -11.6 | 8.1 | nt | nt
C[C@@H]1NC(=O)[C@H](CC(N)=O)NC(=O)c2cc([N+](=O)[O-])cc(I)c2OCC[C@@H](C(=O)NC(CC(=O)O)C(N)=O)NC1=O (stereo partly specified) | 30.8 | -8.2 | -6.8 | -9.8 | -3.9 | nt | nt
Nc1ccc(N2CCCCC2)c(S(=O)(=O)Nc2ccccc2Cl)c1 | 16.9 | -14.7 | -9.2 | -11.2 | -20.4 | nt | nt
O=C(C(=O)N1CCN(c2ccccc2)CC1)c1ccncc1 | nt | nt | -5.3 | nt | nt | nt | nt
COC(=O)[C@]12C[C@H](CC(=O)NCc3cccc(C(F)(F)F)c3)C(=O)N(Cc3ccccc3)C1=C[C@H](C(C)C)O[C@@H]2C1CC1 | nt | nt | -5.1 | nt | nt | nt | nt
Cc1ccc(NC(=O)c2ccc(CNS(=O)(=O)c3cccc(C(F)(F)F)c3)cc2)cc1 | 15.5 | -5.2 | 0.3 | -10.4 | -20.2 | nt | nt
CCOC1=C2CN(S(=O)(=O)c3ccc(C)cc3)[C@H](c3ccccc3)C[C@@H]2N(S(C)(=O)=O)[C@H](c2ccccc2)C1 | nt | nt | -7.9 | nt | nt | nt | nt
O=C(O)CCNS(=O)(=O)c1cccc2nsnc12 | 62.2 | 3.2 | -6.9 | nt | 4.1 | nt | nt
SMILES | OX1R antag-1 | CHO parental Ca | GalR3 antagonist | GPR7 antagonist | OX1R antag-2 | OX1R Fluo8 conf | CHO Ca counter
Cc1ccccc1OCC(=O)N/N=C/c1ccc(N2CCOCC2)o1 | nt | nt | 0.5 | 5.8 | nt | nt | nt
CCCCc1nnn2c1C1c3cc(-c4cccnc4)ccc3CCN1C(=O)C2 (stereo unspecified) | nt | nt | -2.8 | nt | nt | nt | nt
CC(c1cccs1)N(Cc1ccco1)C(=O)Nc1ccc(Cl)c(Cl)c1 (stereo unspecified) | 21.5 | -2.0 | -5.3 | -11.7 | 43.8* | -23.0 | -16.1
C(#Cc1ccccc1)C[N+]1(CC#Cc2ccccc2)CCCCC1 | 15.0 | 5.9 | 0.4 | -4.2 | -8.0 | nt | nt
Cc1cc(NC(=O)c2ccc(Cl)cc2)c(C)cc1O | 11.4 | -9.2 | 0.0 | -4.0 | -4.8 | nt | nt
COc1ccc2c(c1)[C@@H](NC(=O)c1ccncc1)[C@@H]1Cc3ccccc3[C@H]21 | nt | nt | -5.6 | nt | nt | nt | nt
O=C(O)c1cccc(NC(=O)c2cn(-c3ccccc3)nc2-c2cccc(Br)c2)c1 | 17.2 | 18.3 | -11.6 | -9.0 | 30.2 | 27.1 | 33.0*
CC(=O)c1c(OC(=O)c2ccccc2)ccnc1C(F)(F)F | 3.2 | -1.0 | -3.4 | nt | -14.8 | nt | nt
O=C(N[C@H](C(=O)N1CCC[C@H]1C(=O)NCc1ccccc1)c1ccccc1)c1ccccc1 | nt | nt | -5.6 | nt | nt | nt | nt
CC1CCN(S(=O)(=O)c2ccc(NC(=O)c3ccncc3)cc2)CC1 | 15.6 | 1.0 | -6.5 | 3.5 | 0.8 | nt | nt
CCc1cc2c(nc1CC)CCCN2S(=O)(=O)c1ccc(OC)cc1 | nt | nt | 2.0 | nt | nt | nt | nt
O=[N+]([O-])c1ccc(/C=N\NS(=O)(=O)c2ccc(F)cc2)o1 | 7.2 | 1.4 | -2.2 | 1.9 | 26.9 | -3.1 | 3.1
COc1cc(/C=C/C(=O)CC(=O)/C=C/c2ccc(O)c(OC)c2)ccc1O | 10.2 | 22.7 | nt | -16.5 | 34.0 | 31.5* | 30.3*
Cc1ccc(-c2cc3nc(-c4ccccc4)cc(N4CCC5(CC4)OCCO5)n3n2)cc1 | 39.8 | 12.2 | -2.8 | -13.7 | 39.1 | 36.5* | -10.0
